Results reported in paper PMC9328826 (Journal of Food and Drug Analysis, 2016).

Tests used:
[1] = WST-8 cytotoxicity assay on NIH/3T3 cells; assay type: cell-based; settings: mouse, NIH/3T3 embryonic fibroblast cells
Method in brief: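 NIH/3T3 cells, cultured in HEPES-buffered E-MEM with 10% FBS at 37°C, 5% CO2, seeded at 2 × 10^3 cells/well. Exposed to test compound at 0.5–10 μM for 24 and 48 hours at 37°C, with 0.1% DMSO for control and cell-free blank. WST-8 added for 4 hours, then OD read at 450 nm. Viability given as % of control (n = 3); IC50 fitted from dose-response curve by Hill slope.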

[2] = test system: caspase-3/7; experiment: Caspase-3/7 activity, FAM-DEVD-FMK fluorescence probe; assay type: cell-based, human; settings: HeLa, 24 hours; Compound 1 at 3 μM
Method in brief: (§1)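 HeLa cells grown in E-MEM with 4.2 mM HEPES, 10% FBS, penicillin/streptomycin, 37°C, 5% CO2. 3 × 10^6 cells exposed to test compound at 3 μM for 24 hours, harvested, labelled 1 hour at 37°C with FAM-FLICA probe (DEVD-FMK caspase-3/7, LETD-FMK caspase-8, LEHD-FMK caspase-9), washed. Fluorescence at ex 485/em 530 nm on a plate reader, given as n-fold over control. Mean ± SD; Duncan test.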

[3] = test system: caspase-9; experiment: Caspase-9 activity, FAM-LEHD-FMK fluorescence probe; assay type: cell-based, human; settings: HeLa, 24 hours; Compound 1 at 3 μM
Method in brief: as §1

[4] = test system: caspase-8; experiment: Caspase-8 activity, FAM-LETD-FMK fluorescence probe; assay type: cell-based, human; settings: HeLa, 24 hours; Compound 1 at 3 μM
Method in brief: as §1

[5] = test system: mitochondria membrane potential of HeLa cells; experiment: JC-1 assay of mitochondria membrane potential; assay type: cell-based, human; settings: 10 μM, 48 hours, untreated cells 294
Method in brief: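 5 × 10^5 HeLa cells exposed to test compound at 3 μM for 24 and 48 hours, or to a reference drug at 10 μM. Stained with JC-1 for 30 minutes at 37°C, then washed. Green signal read at ex 485/em 530 nm on a plate reader. Red fluorescence (ex 520/em 595 nm) imaged by microscopy at ×400, with intensity quantified from the images. Mean ± SD; Duncan test.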

[6] = test system: K562/ADM cell line; settings: read-out: IC50, cytotoxic activity on K562/ADM cell line; 72 hours ref 11; cited from earlier work
[7] = test system: HT-29 cell line; settings: read-out: IC50, cytotoxic activity on HT-29 cell line; 72 hours ref 19; cited from earlier work

| Compound | IC50 at 24 h [1] [µM] | IC50 at 48 h [1] [µM] | further results |
| --- | --- | --- | --- |
| C=C1C(=O)O[C@H]2[C@H]1[C@H](OC(=O)[C@@]1(C)O[C@H]1C)[C@@H](OC(C)=O)/C(C(=O)OC)=C\CC[C@@]1(C)O[C@H]21 [Compound 3, Enhydrin] | 2.7 | 1.53 | – |
| C=C1C(=O)O[C@@H]2/C=C(\C)CC/C=C(/C(=O)OC)[C@H](OC(C)=O)[C@@H](OC(=O)[C@]3(C)O[C@@H]3C)[C@@H]12 [Compound 4, Uvedalin] | 5.29 | 2.66 | increase of caspase-3/7 activity against control [2]: 2.34 fold; increase of caspase-9 activity against control [3]: 3.17 fold; increase of caspase-8 activity against control [4]: 1.47 fold |
| COc1cc([C@@H]2c3cc4c(cc3[C@@H](O[C@@H]3O[C@@H]5CO[C@@H](C)O[C@H]5[C@H](O)[C@H]3O)[C@H]3COC(=O)[C@H]23)OCO4)cc(OC)c1O [Etoposide] | 7.43 | 0.82 | increase of caspase-3/7 activity against control [2]: 3.88 fold; red fluorescence intensity (RFI), JC-1 [5]: 17.56; increase of caspase-9 activity against control [3]: 3.96 fold; increase of caspase-8 activity against control [4]: 3.18 fold |
| CO[C@@]12[C@H](COC(N)=O)C3=C(C(=O)C(C)=C(N)C3=O)N1C[C@@H]1N[C@@H]12 [Mitomycin C] | 4.43 | 1.26 | – |
| C=C1C(=O)O[C@H]2[C@H]1CC/C(C)=C/CC[C@@]1(C)O[C@@H]21 [Parthenolide] | 12.3 | 8.95 | – |
| CC(=O)O[C@H]1C(=O)[C@@]2(C)[C@H]([C@H](OC(=O)c3ccccc3)[C@]3(O)C[C@H](OC(=O)[C@H](O)[C@@H](NC(=O)c4ccccc4)c4ccccc4)C(C)=C1C3(C)C)[C@]1(OC(C)=O)CO[C@@H]1C[C@@H]2O [Taxol] | 0.39 | 0.12 | – |
| C=C1CC[C@H]2C(OC(=O)[C@@H]2C)[C@H]2[C@@H]1CC(=O)[C@@H]2CC=C1CC[C@H]2C(=C)[C@H](O)C[C@@H]3[C@H](OC(=O)[C@H]3C)[C@@H]12 (stereo partly drawn) [biguaiascorzolide A] | – | – | IC50 [6]: 39.8 µM |
| rufescenolide C | – | – | IC50 [7]: 0.15 µM |
